Consider 32 compounds from PMC11044719 (Journal of Enzyme Inhibition and Medicinal Chemistry, 2024).

For one series, the target named is FGFR4 kinase (Homo sapiens, UniProt P22455). The series can be described thus: biochemical. To be noted: for inhibition at 1 µM: read-out: % inhibition against FGFR4 kinase. The format is biochemical.
Series [1] is described as follows: Metabolic stability assay in human liver microsomes. Type of series: in vitro ADME. To be noted: pH 7. (In general: Liver microsomes are vesicles of endoplasmic reticulum, rich in cytochrome P450 enzymes.)
The next series deals with FGFR3 (Homo sapiens, UniProt P22607). As to the kind of experiment: In vitro kinase assay. The format is biochemical. The following applies: read-out: % inhibition at 1 μM FGFR3. An outline of the steps: (§1)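 Test compound at 0.1 and 1 μM against each FGFR isoform with ATP at its Km concentration; percent inhibition reported.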
Series [2] is described as follows: Metabolic stability assay in mouse liver microsomes. The format is in vitro ADME. The following applies: pH 7. Summed up: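 Human or mouse liver microsomes (0.5 mg/ml) were pre-incubated 5 min at 37 °C with 1 μM test compound in 0.1 M phosphate buffer, pH 7. NADPH regenerating system was added and the mix incubated 30 min at 37 °C. Acetonitrile with internal standard stopped the reaction. Parent compound was measured by LC-MS/MS, with % remaining at 30 min versus 0 min, in duplicate.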

A further series deals with FGFR2 (Homo sapiens, UniProt P21802). The series can be described thus: In vitro kinase assay. The format is biochemical. To be noted: read-out: % inhibition at 1 μM FGFR2. Summed up: as §1
For another series, the target named is FGFR1 (Homo sapiens, UniProt P11362). As to the kind of experiment: In vitro kinase assay. The following applies: read-out: % inhibition at 1 μM FGFR1. Type of series: biochemical. Summed up:
as §1

FGFR4 kinase, sequence (P22455 22-802): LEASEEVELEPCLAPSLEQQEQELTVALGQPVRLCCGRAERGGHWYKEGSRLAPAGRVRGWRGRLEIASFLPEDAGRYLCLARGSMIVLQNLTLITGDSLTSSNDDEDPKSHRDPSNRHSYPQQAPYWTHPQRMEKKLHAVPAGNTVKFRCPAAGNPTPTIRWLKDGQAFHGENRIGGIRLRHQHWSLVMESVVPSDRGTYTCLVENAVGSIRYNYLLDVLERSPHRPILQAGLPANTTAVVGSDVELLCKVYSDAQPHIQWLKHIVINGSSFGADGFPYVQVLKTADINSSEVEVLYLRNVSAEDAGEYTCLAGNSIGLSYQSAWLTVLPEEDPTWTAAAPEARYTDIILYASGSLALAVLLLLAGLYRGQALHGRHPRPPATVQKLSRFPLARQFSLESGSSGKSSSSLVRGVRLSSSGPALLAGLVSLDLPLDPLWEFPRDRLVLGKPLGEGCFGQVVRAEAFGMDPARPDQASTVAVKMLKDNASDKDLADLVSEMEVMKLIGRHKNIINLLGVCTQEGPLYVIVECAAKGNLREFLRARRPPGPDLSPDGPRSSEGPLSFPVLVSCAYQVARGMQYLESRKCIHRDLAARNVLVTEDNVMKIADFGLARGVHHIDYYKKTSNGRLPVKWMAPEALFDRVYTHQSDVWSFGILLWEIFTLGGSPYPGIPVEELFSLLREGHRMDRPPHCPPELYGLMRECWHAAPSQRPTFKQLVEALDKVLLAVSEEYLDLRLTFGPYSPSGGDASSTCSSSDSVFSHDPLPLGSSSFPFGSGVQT
FGFR3, sequence (P22607 23-806): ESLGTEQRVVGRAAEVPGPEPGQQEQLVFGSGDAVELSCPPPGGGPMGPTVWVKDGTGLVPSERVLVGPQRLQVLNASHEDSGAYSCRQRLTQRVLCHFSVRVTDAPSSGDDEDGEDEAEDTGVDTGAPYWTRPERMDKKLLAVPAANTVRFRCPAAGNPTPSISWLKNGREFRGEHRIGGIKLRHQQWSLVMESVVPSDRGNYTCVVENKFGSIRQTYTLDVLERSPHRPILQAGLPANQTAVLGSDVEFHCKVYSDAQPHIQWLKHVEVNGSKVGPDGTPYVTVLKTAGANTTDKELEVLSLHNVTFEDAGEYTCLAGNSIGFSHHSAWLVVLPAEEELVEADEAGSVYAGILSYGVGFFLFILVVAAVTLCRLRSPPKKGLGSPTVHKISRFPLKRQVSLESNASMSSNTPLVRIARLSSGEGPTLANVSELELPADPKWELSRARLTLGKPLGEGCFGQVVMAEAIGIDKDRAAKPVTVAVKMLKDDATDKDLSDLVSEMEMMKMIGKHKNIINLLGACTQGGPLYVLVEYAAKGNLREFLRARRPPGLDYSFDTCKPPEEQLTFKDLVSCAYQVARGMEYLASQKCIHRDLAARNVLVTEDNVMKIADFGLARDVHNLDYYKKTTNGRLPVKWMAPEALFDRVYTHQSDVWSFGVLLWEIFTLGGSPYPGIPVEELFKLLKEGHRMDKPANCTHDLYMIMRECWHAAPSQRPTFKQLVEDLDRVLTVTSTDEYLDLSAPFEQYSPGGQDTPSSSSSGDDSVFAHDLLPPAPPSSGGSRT
FGFR2, sequence (P21802 22-821): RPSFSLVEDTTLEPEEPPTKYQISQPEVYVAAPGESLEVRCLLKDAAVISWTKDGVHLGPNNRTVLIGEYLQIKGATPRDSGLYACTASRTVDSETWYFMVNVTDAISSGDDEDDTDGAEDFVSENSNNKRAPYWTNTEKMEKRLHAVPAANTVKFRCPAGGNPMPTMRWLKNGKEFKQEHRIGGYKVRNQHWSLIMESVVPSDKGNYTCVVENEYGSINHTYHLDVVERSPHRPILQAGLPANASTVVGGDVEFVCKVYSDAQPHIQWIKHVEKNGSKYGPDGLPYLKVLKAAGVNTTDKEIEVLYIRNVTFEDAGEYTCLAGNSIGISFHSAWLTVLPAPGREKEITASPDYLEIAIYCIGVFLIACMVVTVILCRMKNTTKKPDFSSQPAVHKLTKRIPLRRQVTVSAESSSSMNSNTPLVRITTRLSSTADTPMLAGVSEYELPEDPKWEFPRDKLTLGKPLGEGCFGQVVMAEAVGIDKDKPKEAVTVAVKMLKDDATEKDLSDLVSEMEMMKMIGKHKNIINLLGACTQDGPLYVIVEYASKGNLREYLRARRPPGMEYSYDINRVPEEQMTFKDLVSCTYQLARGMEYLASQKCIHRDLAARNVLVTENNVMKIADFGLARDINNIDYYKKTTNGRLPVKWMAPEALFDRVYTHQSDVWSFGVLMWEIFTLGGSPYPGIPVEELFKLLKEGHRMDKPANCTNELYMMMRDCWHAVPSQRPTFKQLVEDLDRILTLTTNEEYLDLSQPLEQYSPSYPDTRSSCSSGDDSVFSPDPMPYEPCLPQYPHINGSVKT
FGFR1, sequence (P11362 22-822): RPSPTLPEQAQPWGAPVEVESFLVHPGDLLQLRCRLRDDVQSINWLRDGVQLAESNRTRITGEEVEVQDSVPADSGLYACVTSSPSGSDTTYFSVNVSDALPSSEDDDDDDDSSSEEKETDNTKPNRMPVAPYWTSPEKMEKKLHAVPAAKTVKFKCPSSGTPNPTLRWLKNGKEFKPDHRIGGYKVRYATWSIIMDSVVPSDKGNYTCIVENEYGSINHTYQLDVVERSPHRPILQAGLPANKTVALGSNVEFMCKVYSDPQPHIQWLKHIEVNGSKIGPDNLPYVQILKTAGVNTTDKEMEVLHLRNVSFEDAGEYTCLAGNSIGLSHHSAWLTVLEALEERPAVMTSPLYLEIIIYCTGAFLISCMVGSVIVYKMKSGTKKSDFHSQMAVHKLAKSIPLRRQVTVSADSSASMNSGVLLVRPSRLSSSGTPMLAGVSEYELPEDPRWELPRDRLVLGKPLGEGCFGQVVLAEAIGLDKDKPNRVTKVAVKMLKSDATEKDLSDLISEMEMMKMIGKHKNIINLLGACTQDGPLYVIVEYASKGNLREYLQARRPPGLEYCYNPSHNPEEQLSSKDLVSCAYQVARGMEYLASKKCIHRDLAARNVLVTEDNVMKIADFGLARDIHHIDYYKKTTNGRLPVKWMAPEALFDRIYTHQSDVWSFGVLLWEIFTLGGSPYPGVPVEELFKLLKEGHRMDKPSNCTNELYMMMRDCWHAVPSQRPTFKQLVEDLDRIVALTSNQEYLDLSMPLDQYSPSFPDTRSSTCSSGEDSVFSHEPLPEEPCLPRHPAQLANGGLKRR

For the compound `C=CC(=O)Nc1ccccc1C(=O)Nc1cccnn1` [2a, 2-Acrylamido-N-(pyridazin-3-yl)benzamide], the inhibition (usually the change of the read-out against control, counted positive when it falls) at 1 µM on FGFR4 kinase was 21%. On the same count and under the same terms, the figure for `C=CC(=O)Nc1ccccc1C(=O)Nc1ccccn1` [2b, 2-Acrylamido-N-(pyridin-2-yl)benzamide] is 9%; for `C=CC(=O)Nc1ccccc1C(=O)Nc1cccnc1` [2c, 2-Acrylamido-N-(pyridin-3-yl)benzamide] it is 7%. For `C=CC(=O)Nc1ccccc1C(=O)Nc1ncccn1` [2d, 2-Acrylamido-N-(pyrimidin-2-yl)benzamide], the inhibition at 1 µM on FGFR4 kinase turned out to be 6%. On the same count and under the same terms, under `C=CC(=O)Nc1ccccc1C(=O)Nc1ccncn1` [2e, 2-Acrylamido-N-(pyrimidin-4-yl)benzamide] stands 12%; under `C=CC(=O)Nc1ccccc1C(=O)Nc1cnccn1` [2f, 2-Acrylamido-N-(pyrazin-2-yl)benzamide], 9%; under `C=CC(=O)Nc1ccccc1C(=O)Nc1ccc(Cl)nn1` [2g, 2-Acrylamido-N-(6-chloropyridazin-3-yl)benzamide], 30%. For the compound `C#Cc1ccc(NC(=O)c2ccccc2NC(=O)C=C)cn1` [2h, 2-Acrylamido-N-(6-ethynylpyridin-3-yl)benzamide], the inhibition at 1 µM on FGFR4 kinase stood at 44%. Same read-out and setting: the figure for `C#Cc1ccc(NC(=O)c2ccccc2NC(=O)C=C)nn1` [2i, 2-Acrylamido-N-(6-ethynylpyridazin-3-yl)benzamide] is 49%; for `C=CC(=O)Nc1ccccc1C(=O)Nc1cc(C)on1` [2j, 2-Acrylamido-N-(5-methylisoxazol-3-yl)benzamide] it is 5%; for `C=CC(=O)Nc1ccccc1C(=O)Nc1n[nH]c2ccccc12` [2k, 2-Acrylamido-N-(1H-indazol-3-yl)benzamide] it is 4%. On the same count and under the same terms, the figure for `C=CC(=O)Nc1ccccc1C(=O)Nc1ncnc2ccccc12` [2l, 2-Acrylamido-N-(quinazolin-4-yl)benzamide] is 0%. The same measure, in the same setting: under `C=CC(=O)Nc1ccccc1C(=O)Nc1ccc(C#CCN(C)C)nn1` [4a, 2-Acrylamido-N-(6–(3-(dimethylamino)prop-1-yn-1-yl)pyridazin-3-yl)benzamide] stands 10%; under `C=CC(=O)Nc1ccccc1C(=O)Nc1ccc(C#CCOC)nn1` [4b, 2-Acrylamido-N-(6–(3-methoxyprop-1-yn-1-yl)pyridazin-3-yl)benzamide], 47%. Take `C=CC(=O)Nc1ccccc1C(=O)Nc1ccc(C#Cc2ccc(OC)cc2)nn1` [4c, 2-Acrylamido-N-(6-((4-methoxyphenyl)ethynyl)pyridazin-3-yl)benzamide]: the figures for the amount remaining at 0.5 h, 1 μM in series [1] and in series [2] were 7.5% and 25.2%, respectively. Besides, at FGFR4 kinase, the IC50 (in general, the point on the concentration scale where inhibition reaches its midpoint) was found to be 33 nM. For the same compound, the “fold more potent than staurosporin (IC50)” value at FGFR4 kinase stood at 5 fold. At FGFR4 kinase (FGFR4 IC50 compared with other derivatives of Table 3), the “fold improvement of IC50 compared to that of other derivatives” value is recorded as ~10 fold. The inhibition at 1 µM turned out to be 97% at FGFR4 kinase and 0% at FGFR3. As for `C=CC(=O)Nc1ccccc1C(=O)Nc1ccc(C#Cc2cccc(OC)c2)nn1` [4d, 2-Acrylamido-N-(6-((3-methoxyphenyl)ethynyl)pyridazin-3-yl)benzamide], at FGFR4 kinase, the IC50 is 424 nM and the inhibition at 1 µM was 86%. As for `C=CC(=O)Nc1ccccc1C(=O)Nc1ccc(C#Cc2ccccc2OC)nn1` [4e, 2-Acrylamido-N-(6-((2-methoxyphenyl)ethynyl)pyridazin-3-yl)benzamide], the inhibition at 1 µM at FGFR4 kinase came to 42%. The same measure, in the same setting: under `C=CC(=O)Nc1ccccc1C(=O)Nc1ccc(C#Cc2cc(OC)cc(OC)c2)nn1` [4f, 2-Acrylamido-N-(6-((3,5-dimethoxyphenyl)ethynyl)pyridazin-3-yl)benzamide] stands 80%. The same measure, in the same setting: under `C=CC(=O)Nc1ccccc1C(=O)Nc1ccc(C#Cc2cccc(N(C)C)c2)nn1` [4g, 2-Acrylamido-N-(6-((3-(dimethylamino)phenyl)ethynyl)pyridazin-3-yl)benzamide] stands 59%.

Take `C=CC(=O)Nc1ccccc1C(=O)Nc1ccc(C#Cc2ccc(N(C)C)cc2)nn1` [4h, 2-Acrylamido-N-(6-((4-(dimethylamino)phenyl)ethynyl)pyridazin-3-yl)benzamide]: the inhibition at 1 µM at FGFR4 kinase was determined as 92%.

As to `C=CC(=O)Nc1ccccc1C(=O)Nc1ccc(C#Cc2ccccc2)nn1` [4i, 2-Acrylamido-N-(6-(phenylethynyl)pyridazin-3-yl)benzamide], on FGFR4 kinase, the concentration for half-maximal inhibition (IC50) stood at 235 nM and the inhibition at 1 µM was found to be 91%. Consider `C=CC(=O)Nc1ccccc1C(=O)Nc1ccc(C#Cc2cccnc2)nn1` [4j, 2-Acrylamido-N-(6-(pyridin-3-ylethynyl)pyridazin-3-yl)benzamide], for which the inhibition at 1 µM on FGFR4 kinase was 13%. Still for that read-out and setting: the figure for `C=CC(=O)Nc1ccccc1C(=O)Nc1ccc(C#CC2CCCCC2)nn1` [4k, 2-Acrylamido-N-(6-(cyclohexylethynyl)pyridazin-3-yl)benzamide] is 25%; for `C=CC(=O)Nc1ccccc1C(=O)Nc1ccc(C#Cc2cccc3ccccc23)nn1` [4l, 2-Acrylamido-N-(6-(naphthalen-1-ylethynyl)pyridazin-3-yl)benzamide] it is 17%; for `C=CC(=O)Nc1ccccc1C(=O)Nc1ccc(C#CCOc2cccc(OC)c2)nn1` [4m, 2-Acrylamido-N-(6–(3-(3-methoxyphenoxy)prop-1-yn-1-yl)pyridazin-3-yl)benzamide] it is 37%.

On to `C=CC(=O)Nc1ccccc1C(=O)Nc1ccc(Oc2cccc(OC)c2)nn1` [4n, 2-Acrylamido-N-(6–(3-methoxyphenoxy)pyridazin-3-yl)benzamide], for which the inhibition at 1 µM at FGFR4 kinase is 7%. On the same count and under the same terms, the figure for `C=CC(=O)Nc1ccccc1C(=O)Nc1ccc(-c2cccc(OC)c2)nn1` [4o, 2-Acrylamido-N-(6–(3-methoxyphenyl)pyridazin-3-yl)benzamide] is 39%; for `C=CC(=O)Nc1ccccc1C(=O)Nc1ccc(CCc2cccc(OC)c2)nn1` [4p, 2-Acrylamido-N-(6–(3-methoxyphenethyl)pyridazin-3-yl)benzamide] it is 26%. In the case of `C=CC(=O)Nc1ccccc1C(=O)Nc1ccc(CCc2cccc(N(C)C)c2)nn1` [4q, 2-Acrylamido-N-(6–(3-(dimethylamino)phenethyl)pyridazin-3-yl)benzamide], the inhibition at 1 µM on FGFR4 kinase turned out to be 13%.

As for `C=CC(=O)Nc1ccccc1C(=O)Nc1ccc(C#Cc2ccc3c(c2)OCO3)nn1` [4s, 2-Acrylamido-N-(6–(2-(1,3-benzodioxol-5-yl)ethynyl)pyridazin-3-yl)benzamide], the fraction remaining (usually what is left of the initial amount, in per cent) at 0.5 h, 1 μM in series [1] is 62.1%; in series [2], 53.9%. This compound came in with a half-inhibitory concentration (IC50) at FGFR4 kinase of 319 nM. In addition, on FGFR4 kinase, the inhibition at 1 µM stood at 92%.

As for `CCC(=O)Nc1ccccc1C(=O)Nc1ccc(C#Cc2ccc(OC)cc2)nn1` [4t, N-[6-[2–(4-methoxyphenyl)ethynyl]pyridazin-3-yl]-2-(propanoylamino)benzamide], the inhibition at 1 µM on FGFR4 kinase was determined as 0%. On to `C=CC(=O)N[C@H]1CCOC[C@H]1Nc1ncc2cc(-c3c(Cl)c(OC)cc(OC)c3Cl)ccc2n1` [BLU554, fisogatinib, reference compound], for which the inhibition at 1 µM on FGFR2 was found to be 11%; on FGFR1 it was 29%; on FGFR4 kinase, 97%; on FGFR3, 10%.
